3 molecules from ChEMBL document CHEMBL1629417, “Benzophenones and biflavonoids from Rheedia edulis” (J Nat Prod, 2010) can be followed below.

As a reminder, the pIC50 is the IC50 on a negative log10 scale, so that one unit is a factor of ten.

SMILES strings stand for the structures. pIC50: −log10 of the molar value.

Assay [1] relates to Radical scavenging activity. Kind of assay: Antioxidant activity assessed as DPPH radical scavenging activity. The format is functional. A digest of the protocol:
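Follows a previously described method. Trolox and gallic acid serve as reference antioxidants. Scavenging is expressed as percent inhibition of DPPH relative to DMSO-treated controls, and IC50 values are derived from it.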

Assay [2] can be described thus: Antioxidant activity assessed as ABTS radical scavenging activity. The format is functional. A digest of the protocol:
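Based on the Re et al. ABTS radical cation decolorization method, with modifications. Trolox and gallic acid serve as reference antioxidants. Percent inhibition of ABTS is calculated as in the DPPH assay, relative to DMSO-treated controls, and IC50 values are derived from it.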

For the molecule `CC(C)=CC[C@H]1C[C@]2(CC=C(C)C)C(=O)[C@@](CC=C(C)C)(C(=O)C(C(=O)c3ccccc3)=C2O)C1(C)C` [6-EPI-CLUSIANONE], the negative-log IC50 (pIC50) in assay [1] is 3.12; in assay [2], 3.54.

As to `O=C(O)c1cc(O)c(O)c(O)c1` [GALLIC ACID], the pIC50 is 4.47 in assay [1] and 4.70 in assay [2].

With `Cc1c(C)c2c(c(C)c1O)CCC(C)(C(=O)O)O2` (stereo unspecified) [TROLOX], the values for the negative-log IC50 (pIC50) in assay [1] and in assay [2] were 4.15 and 4.31, respectively.
